Measurements published in ChEMBL document CHEMBL3286113, “New potent antibacterial oxazolidinone (MRX-I) with an improved class safety profile” (J Med Chem, 2014).

Assays:
[1] = Cmax in fasted human at 600 mg, po administered as single dose; assay type: ADME, organism-based; parameters: dose 600 mg, route oral; details: in vivo
Method in brief: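 Healthy volunteers (12; six of each sex) in a three-period Latin-square crossover. Each received single oral doses of 300, 600 and 900 mg under fasting conditions, with a 1-week washout between doses. Parameters from a noncompartmental model.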

[2] = Tmax in fasted human at 600 mg, po administered as single dose; assay type: ADME, organism-based; details: in vivo
Method in brief: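 Randomized single-dose, three-period Latin-square crossover in 12 healthy volunteers (six per gender), fasting. Single oral doses of 300, 600 and 900 mg were separated by a 1-week washout. PK parameters were derived by noncompartmental analysis.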

[3] = AUC (0 to infinity) in fasted human at 600 mg, po administered as single dose; assay type: ADME, organism-based; parameters: dose 600 mg, route oral, time infinity; details: plasma
Method in brief: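 Single-dose, three-period Latin-square crossover in 12 healthy volunteers (6 of each gender). Each received single oral 300, 600 and 900 mg doses under fasting conditions, with a 1-week washout between doses. PK parameters, including AUC0−inf, came from a noncompartmental model.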

Homo sapiens [4] = assay: Toxicity in human at 600 to 800 mg, po administered as single dose with meal on day 1 and day 15 followed by bid with meal on day 2 to day 14 measured during compound treatment; assay type: organism-based; details: in vivo
Rattus norvegicus [5] = species on record: Rattus norvegicus; assay: Drug uptake in rat measured over 7 days; assay type: ADME, organism-based; details: in vivo, 168 h
Homo sapiens [6] = assay: Drug uptake in human at 600 to 800 mg, po administered as single dose with meal measured on day 1 and day 15; assay type: ADME, organism-based; details: in vivo
Method in brief: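 Randomized, double-blind, placebo-controlled multiple-dose study in 32 healthy subjects, half male and half female. Each dose was taken with a meal, at 600 or 800 mg, 28 doses over 15 days. A single dose on days 1 and 15 gave full PK; BID (Q12h) dosing ran on days 2–14.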

Rattus norvegicus [7] = assay: Drug uptake in rat at 20 to 300 mg/kg/day, po bid administered for 4 weeks measured after day 28; assay type: ADME, organism-based; parameters: route oral; details: in vivo, 672 h
Method in brief: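 Rats, 10 per sex per group, dosed orally twice daily at 20, 100 and 200 mg/kg/day for 4 weeks, then a 4-week recovery. The top dose was raised to 300 mg/kg/day on day 15. Toxicokinetic blood samples were drawn on days 1, 14 and 28.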

Rattus norvegicus [8] = assay: Toxicity in female rat assessed as effect on WBC count at 20 mg/kg/day, po bid administered for 4 weeks (reference value: 3.66 x 10^9/L); assay type: organism-based; parameters: route oral; details: in vivo, 672 h
Rattus norvegicus [9] = assay: Toxicity in female rat assessed as effect on hemoglobin level at 20 mg/kg/day, po bid administered for 4 weeks (reference value: 141.8 g/L); assay type: organism-based; parameters: route oral; details: in vivo, 672 h
Rattus norvegicus [10] = assay: Toxicity in female rat assessed as effect on mean corpuscular volume at 20 mg/kg/day, po bid administered for 4 weeks (reference value: 53.72 fL); assay type: organism-based; parameters: route oral; details: in vivo, 672 h
Rattus norvegicus [11] = assay: Toxicity in female rat assessed as effect on mean corpuscular hemoglobin level at 20 mg/kg/day, po bid administered for 4 weeks (reference value: 19.5 pg); assay type: organism-based; parameters: route oral; details: in vivo, 672 h
Rattus norvegicus [12] = assay: Toxicity in female rat assessed as effect on mean corpuscular hemoglobin level at 100 mg/kg/day, po bid administered for 4 weeks (reference value: 19.5 pg); assay type: organism-based; parameters: route oral; details: in vivo, 672 h
Rattus norvegicus [13] = assay: Toxicity in female rat assessed as effect on platelet count at 100 mg/kg/day, po bid administered for 4 weeks (reference value: 654.6 x 10^9/L); assay type: organism-based; parameters: route oral; details: in vivo, 672 h
Rattus norvegicus [14] = assay: Toxicity in female rat assessed as effect on reticulocyte count at 100 mg/kg/day, po bid administered for 4 weeks (reference value: 1.48%); assay type: organism-based; parameters: route oral; details: in vivo, 672 h
Rattus norvegicus [15] = assay: Toxicity in female rat assessed as effect on mean corpuscular volume at 200 to 300 mg/kg/day, po bid administered for 4 weeks (reference value: 53.72 fL); assay type: organism-based; parameters: route oral; details: in vivo, 672 h
[16] = biological target: T1, Amine oxidase [flavin-containing] A (Homo sapiens, UniProt P21397); assay: Inhibition of MAO-A (unknown origin) using tyramine as substrate after 30 to 60 mins by fluorescence plate reader analysis
T1 sequence (P21397 whole entry): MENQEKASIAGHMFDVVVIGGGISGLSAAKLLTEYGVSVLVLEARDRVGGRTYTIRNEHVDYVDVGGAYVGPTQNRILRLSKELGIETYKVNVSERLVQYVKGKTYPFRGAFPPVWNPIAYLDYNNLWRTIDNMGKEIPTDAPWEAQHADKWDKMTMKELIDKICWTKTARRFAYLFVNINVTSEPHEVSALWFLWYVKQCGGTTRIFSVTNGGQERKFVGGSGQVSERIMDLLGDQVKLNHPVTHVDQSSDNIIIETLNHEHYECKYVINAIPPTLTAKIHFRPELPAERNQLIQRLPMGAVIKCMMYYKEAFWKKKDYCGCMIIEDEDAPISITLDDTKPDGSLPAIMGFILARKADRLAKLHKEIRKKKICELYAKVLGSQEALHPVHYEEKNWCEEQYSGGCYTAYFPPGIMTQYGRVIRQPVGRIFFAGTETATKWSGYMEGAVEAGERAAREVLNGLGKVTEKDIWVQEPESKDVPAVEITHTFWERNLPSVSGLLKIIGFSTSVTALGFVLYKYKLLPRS

[17] = Clastogenicity in CHL cells assessed as induction of structural chromosomal aberration at 25 to 200 ug/mL measured over 24 hrs in absence of metabolic activation; assay type: toxicity, cell-based, Cricetulus griseus; details: chinese hamster
Method in brief: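 Chromosomal aberration test in Chinese hamster lung cells, run with and without metabolic activation. Exposure was 50−400 μg/mL for 6 h or 25−200 μg/mL for 24 h, and structural chromosome aberrations were scored.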

Staphylococcus aureus [18] = assay: Antibacterial activity against Staphylococcus aureus in po dosed mouse septicemia model; assay type: functional
[19] = Tmax in human at 600 mg, po administered as single dose with meal measured on day 1; assay type: ADME, organism-based; details: in vivo
Method in brief: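 Randomized, double-blind, placebo-controlled multiple-dose study in 32 healthy subjects, half male and half female. Dosing was 600 or 800 mg orally with a meal, 28 doses over 15 days. A single dose was given on days 1 and 15 for full PK, with Q12h (BID) dosing on days 2−14.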

Streptococcus pneumoniae = assay: Antibacterial activity against penicillin-sensitive Streptococcus pneumoniae isolate 0806 in po dosed mouse systemic infection model; assay type: functional; details: isolate 0806, po
Enterococcus faecalis = assay: Antibacterial activity against vancomycin-sensitive Enterococcus faecalis ATCC 29212 in po dosed mouse systemic infection model; assay type: functional; details: ATCC 29212, po
Streptococcus pyogenes = assay: Antibacterial activity against Streptococcus pyogenes isolate 556 in po dosed mouse systemic infection model; assay type: functional; details: isolate 556, po
Staphylococcus aureus [20] = assay: Antibacterial activity against methicillin-resistant Staphylococcus aureus isolate 0605 in mouse thigh infection model assessed as reduction of log10 CFU per thigh at 80 mg/kg, po; assay type: functional
[21] = Tmax in po dosed mouse; assay type: ADME, organism-based; details: in vivo
[22] = Tmax in po dosed rat; assay type: ADME, organism-based; details: in vivo
Mus musculus = assay: Dose normalized Cmax in po dosed mouse; assay type: ADME, organism-based; details: in vivo
[23] = Oral bioavailability in dog; assay type: ADME, organism-based, Canis lupus familiaris; details: in vivo
[24] = AUC (0 to t) in female rat at 5 mg/kg, po; assay type: ADME, organism-based; parameters: dose 5 mg/kg, route oral; details: plasma
Method in brief: (§1)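 Rat PK by gender, with single oral doses of 5, 15 and 45 mg/kg and an iv dose of 5 mg/kg. Tmax, Cmax, T1/2 and AUC0−t were reported per gender.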

[25] = AUC (0 to t) in male rat at 15 mg/kg, po; assay type: ADME, organism-based; parameters: dose 15 mg/kg, route oral; details: plasma; method in brief: as §1

O=C1C=CN(c2c(F)cc(N3C[C@H](CNc4ccon4)OC3=O)c(F)c2F)CC1 [CONTEZOLID]
Cmax [1]: 12200 ng/mL
Tmax [2]: 120 min
AUC(0-inf) [3]: 48300 ng·h/mL
Activity (Homo sapiens [4]): Non-toxic
Drug uptake (Rattus norvegicus [5]): Not Active
Drug uptake (Homo sapiens [6]): Not Active
Drug uptake (Rattus norvegicus [7]): Not Active
Activity (Rattus norvegicus [8]): 4.5 ×10⁹ /L
Activity (Rattus norvegicus [9]): 137.8 g/L
Activity (Rattus norvegicus [10]): 54.52 fL
Activity (Rattus norvegicus [11]): 20.2 pg
Activity (Rattus norvegicus [12]): 20.28 pg
Activity (Rattus norvegicus [13]): 636.2 ×10⁹ /L
Activity (Rattus norvegicus [14]): 1.46%
Activity (Rattus norvegicus [15]): 53.02 fL
IC50 [16]: 103 µM
Activity [17]: Non-toxic
ED50 (Staphylococcus aureus [18]): 7.9 mg/kg
Tmax [19]: 39 min
ED50 (Streptococcus pneumoniae): 22 mg/kg
ED50 (Enterococcus faecalis): 14.1 mg/kg
ED50 (Streptococcus pyogenes): 8.9 mg/kg
deltalog10CFU (Staphylococcus aureus [20]): 4.53
Tmax [21]: 30 min
Tmax [22]: 30 min
Cmax/dose (Mus musculus): 524 ng/mL/(mg/kg)
bioavailability [23]: 37%
AUC(0-t) [24]: 31500 ng·h/mL
AUC(0-t) [25]: 34300 ng·h/mL
